According to ChEMBL document CHEMBL4190362, “Synthesis, biological evaluation and quantitative structure-active relationships of 1,3-thiazolidin-4-one derivatives. A promising chemical scaffold endowed with high antifungal potency and low cytotoxicity” (Eur J Med Chem, 2017):
In brackets after ≈: the same amount, converted by molar mass.

Columns and labels:
Staphylococcus aureus = test: Antibacterial activity against Staphylococcus aureus assessed as inhibition of microbial growth incubated for 18 to 22 hrs by broth microdilution method; type: functional
In short: (§1)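 Broth microdilution in Mueller-Hinton II broth following NCCLS recommendations; compounds dissolved in DMSO.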

Staphylococcus warneri = test: Antibacterial activity against Staphylococcus warneri assessed as inhibition of microbial growth incubated for 18 to 22 hrs by broth microdilution method; type: functional; in short: as §1
Enterococcus faecalis = test: Antibacterial activity against Streptococcus faecalis assessed as inhibition of microbial growth incubated for 18 to 22 hrs by broth microdilution method; type: functional; in short: as §1
Escherichia coli = test: Antibacterial activity against Escherichia coli assessed as inhibition of microbial growth incubated for 18 to 22 hrs by broth microdilution method; type: functional; in short: as §1
Proteus mirabilis = test: Antibacterial activity against Proteus mirabilis assessed as inhibition of microbial growth incubated for 18 to 22 hrs by broth microdilution method; type: functional; in short: as §1
Enterobacter = test: Antibacterial activity against Enterobacter spp. assessed as inhibition of microbial growth incubated for 18 to 22 hrs by broth microdilution method; type: functional; in short: as §1
Klebsiella oxytoca = test: Antibacterial activity against Klebsiella oxytoca assessed as inhibition of microbial growth incubated for 18 to 22 hrs by broth microdilution method; type: functional; in short: as §1
Candida albicans = test: Antifungal activity against Candida albicans clinical isolates assessed as inhibition of microbial growth incubated for 24 hrs by broth microdilution method; type: functional
In short: (§2)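 Twenty-two clinical Candida isolates (8 C. albicans, 4 C. glabrata, 3 C. tropicalis, 3 C. krusei, 2 C. parapsilosis, 2 C. sake) were identified by colony morphology and biochemistry and subcultured at 35 °C for purity. Compounds were dissolved in DMSO and tested by broth microdilution in Sabouraud dextrose broth per NCCLS/CLSI/EUCAST guidance. Values are geometric mean MIC per species (µg/mL).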

Nakaseomyces glabratus = test: Antifungal activity against Candida glabrata clinical isolates assessed as inhibition of microbial growth incubated for 24 hrs by broth microdilution method; type: functional; in short: as §2
Candida tropicalis = test: Antifungal activity against Candida tropicalis clinical isolates assessed as inhibition of microbial growth incubated for 24 hrs by broth microdilution method; type: functional; in short: as §2
Pichia kudriavzevii = test: Antifungal activity against Candida krusei clinical isolates assessed as inhibition of microbial growth incubated for 24 hrs by broth microdilution method; type: functional; in short: as §2
Candida parapsilosis = test: Antifungal activity against Candida parapsilosis clinical isolates assessed as inhibition of microbial growth incubated for 24 hrs by broth microdilution method; type: functional; conditions: Lodderomyces parapsilosis; in short: as §2
[Candida] sake = Antifungal activity against Candida sake clinical isolates assessed as inhibition of microbial growth incubated for 24 hrs by broth microdilution method; type: functional; conditions: Fermentozyma sake; in short: as §2
[1] = Cytotoxicity against human Hep2 cells assessed as reduction in cell viability incubated for 24 hrs by trypan blue dye exclusion assay; type: cell-based; conditions: HEp-2 cells
In short: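 Hep2 (human laryngeal epidermoid carcinoma) cells were exposed to five concentrations from 0.05 to 100 µg/mL for 24 h at 37 °C, and viability was scored by Trypan Blue exclusion as survival fraction. Controls were medium alone, DMSO-treated cells and 1 mM sodium nitroprusside. CC50 is the mean ± SD of at least three independent experiments.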

[2] = Selectivity index, ratio of CC50 for human Hep2 cells to MIC for Candida albicans clinical isolates; type: toxicity; conditions: HEp-2 cells, read-out: Selectivity Index
In short: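 Calculated as Hep2 CC50 (Trypan Blue exclusion, 24 h, 37 °C) divided by MIC against C. albicans.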

[3] = test system: Streptococcus alpha-hemolyticus (Streptococcus sp.); test: Antibacterial activity against Streptococcus Streptococcus alpha hemolyticus assessed as inhibition of microbial growth incubated for 18 to 22 hrs by broth microdilution method

| SMILES | MIC (Staphylococcus aureus) [mg/L] | MIC (Staphylococcus warneri) [mg/L] | MIC (Enterococcus faecalis) [mg/L] | MIC (Escherichia coli) [mg/L] | MIC (Proteus mirabilis) [mg/L] | MIC (Enterobacter) [mg/L] | MIC (Klebsiella oxytoca) [mg/L] | MIC (Candida albicans) [mg/L] | MIC (Nakaseomyces glabratus) [mg/L] | MIC (Candida tropicalis) [mg/L] | MIC (Pichia kudriavzevii) [mg/L] | MIC (Candida parapsilosis) [mg/L] | MIC ([Candida] sake) [mg/L] | CC50 at 24 h [1] [mg/L] | selectivity ratio [2] | MIC [3] [mg/L] |
| --- | --- | --- | --- | --- | --- | --- | --- | --- | --- | --- | --- | --- | --- | --- | --- | --- |
| CC(C)=N/N=C1\NC(=O)CS1 | ≥ 256 | ≥ 256 | ≥ 256 | ≥ 256 | ≥ 256 | ≥ 256 | ≥ 256 | 2 | 2 | 2 | 2 | 2 | 2 | 68.4 (≈ 399 µM) | 34 | ≥ 256 |
| CCC(CC)=N/N=C1\NC(=O)CS1 | ≥ 256 | ≥ 256 | ≥ 256 | ≥ 256 | ≥ 256 | ≥ 256 | ≥ 256 | 2 | 1 | 4 | 2 | 2 | 2 | 49.2 (≈ 247 µM) | 24.5 | ≥ 256 |
| CCC/C(C)=N\N=C1/NC(=O)CS1 | ≥ 256 | ≥ 256 | ≥ 256 | ≥ 256 | ≥ 256 | ≥ 256 | ≥ 256 | 2 | 2 | 2 | 2 | 2 | 2 | 93.4 (≈ 469 µM) | 46.5 | ≥ 256 |
| CC1CCC/C1=N/N=C1\NC(=O)CS1 (stereo unspecified) | ≥ 256 | ≥ 256 | ≥ 256 | ≥ 256 | ≥ 256 | ≥ 256 | ≥ 256 | 2 | 1 | 8 | 2 | 2 | 2 | 52.8 (≈ 250 µM) | 26 | ≥ 256 |
| CCCC/C(CC)=N\N=C1/NC(=O)CS1 | ≥ 256 | ≥ 256 | ≥ 256 | ≥ 256 | ≥ 256 | ≥ 256 | ≥ 256 | 4 | 1 | 1 | 2 | 2 | 4 | 46.4 (≈ 204 µM) | 11.5 | ≥ 256 |
| C/C(=N/N=C1\NC(=O)CS1)c1ccccn1 | ≥ 256 | ≥ 256 | ≥ 256 | ≥ 256 | ≥ 256 | ≥ 256 | ≥ 256 | 2 | 1 | 1 | 8 | 16 | 16 | 56.8 (≈ 242 µM) | 28 | ≥ 256 |
| C/C(=N/N=C1\NC(=O)CS1)c1cccs1 | ≥ 256 | ≥ 256 | ≥ 256 | ≥ 256 | ≥ 256 | ≥ 256 | ≥ 256 | 2 | 1 | 2 | 8 | 16 | 16 | > 100 | > 50 | ≥ 256 |
| CC1CC/C(=N/N=C2\NC(=O)CS2)C1 (stereo unspecified) | ≥ 256 | ≥ 256 | ≥ 256 | ≥ 256 | ≥ 256 | ≥ 256 | ≥ 256 | 2 | 2 | 2 | 2 | 2 | 2 | 50.8 (≈ 240 µM) | 25 | ≥ 256 |

Second part, led by results:

| MIC (Staphylococcus aureus) [mg/L] | MIC (Staphylococcus warneri) [mg/L] | MIC (Enterococcus faecalis) [mg/L] | MIC (Escherichia coli) [mg/L] | MIC (Proteus mirabilis) [mg/L] | MIC (Enterobacter) [mg/L] | MIC (Klebsiella oxytoca) [mg/L] | MIC (Candida albicans) [mg/L] | MIC (Nakaseomyces glabratus) [mg/L] | MIC (Candida tropicalis) [mg/L] | MIC (Pichia kudriavzevii) [mg/L] | MIC (Candida parapsilosis) [mg/L] | MIC ([Candida] sake) [mg/L] | SMILES | CC50 at 24 h [1] [mg/L] | selectivity ratio [2] | MIC [3] [mg/L] |
| --- | --- | --- | --- | --- | --- | --- | --- | --- | --- | --- | --- | --- | --- | --- | --- | --- |
| ≥ 256 | ≥ 256 | ≥ 256 | ≥ 256 | ≥ 256 | ≥ 256 | ≥ 256 | 2 | 2 | 4 | 8 | 8 | 8 | CCCCC/C(C)=N\N=C1/NC(=O)CS1 | 71.8 (≈ 316 µM) | 35.5 | ≥ 256 |
| ≥ 256 | ≥ 256 | ≥ 256 | ≥ 256 | ≥ 256 | ≥ 256 | ≥ 256 | 2 | 2 | 2 | 2 | 2 | 2 | O=C1CSC(NN=C2CCCC2)=N1 | 22.2 (≈ 113 µM) | 11.1 | ≥ 256 |
| ≥ 256 | ≥ 256 | ≥ 256 | ≥ 256 | ≥ 256 | ≥ 256 | ≥ 256 | 2 | 1 | 8 | 2 | 2 | 2 | CC1CCCC/C1=N/N=C1\NC(=O)CS1 (stereo unspecified) | 52.6 (≈ 233 µM) | 26 | ≥ 256 |
